High-throughput results as filed in PubChem.
This is a sample that favours compounds with a hit; in the whole collection about 2.6% have one here.
rCAG RNA binder – r(CAG) repeat RNA binding; TO-PRO-1 dye displacement fluorescence; inhibition, % at 3 µM; 1.3% of 370,000 active; AID 651821;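 active means inhibition above the plate cutoff, the mean of all test compounds on that plate plus 3 SD, cut at about 35% in these data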;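 further: 0% = DMSO alone and 100% = 100 µM mitoxantrone as full dye displacement; higher means more dye released from RNA so lower well fluorescence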
ABHD5 PLIN5 PPI – blocks binding of human ABHD5 to perilipin-5 | Q00G26+Q8WTS1 | inhibition, % at 4 µM | 0.78% of 360,000 active | AID 602281 | Split G. princeps luciferase complementation, luminescence, 4 h;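 active means inhibition above the mean inhibition across every tested compound plus 3 SD, cut at about 22% in these data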;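 further: 0% = DMSO only wells and the 100% control is not disclosed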
Target sequence (Q00G26 whole entry, looked up): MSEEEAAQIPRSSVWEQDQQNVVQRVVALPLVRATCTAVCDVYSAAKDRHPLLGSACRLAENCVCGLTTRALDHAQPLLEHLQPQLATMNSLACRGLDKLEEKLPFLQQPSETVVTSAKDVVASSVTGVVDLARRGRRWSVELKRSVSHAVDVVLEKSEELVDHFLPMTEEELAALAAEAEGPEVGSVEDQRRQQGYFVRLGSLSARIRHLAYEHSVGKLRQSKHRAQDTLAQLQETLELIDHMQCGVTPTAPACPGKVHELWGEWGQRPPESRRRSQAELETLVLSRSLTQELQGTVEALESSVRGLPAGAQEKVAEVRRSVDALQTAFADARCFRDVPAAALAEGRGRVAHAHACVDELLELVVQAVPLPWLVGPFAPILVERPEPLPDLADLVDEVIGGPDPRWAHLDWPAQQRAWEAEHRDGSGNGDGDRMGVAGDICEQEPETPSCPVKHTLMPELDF
Target sequence (Q8WTS1 whole entry, looked up): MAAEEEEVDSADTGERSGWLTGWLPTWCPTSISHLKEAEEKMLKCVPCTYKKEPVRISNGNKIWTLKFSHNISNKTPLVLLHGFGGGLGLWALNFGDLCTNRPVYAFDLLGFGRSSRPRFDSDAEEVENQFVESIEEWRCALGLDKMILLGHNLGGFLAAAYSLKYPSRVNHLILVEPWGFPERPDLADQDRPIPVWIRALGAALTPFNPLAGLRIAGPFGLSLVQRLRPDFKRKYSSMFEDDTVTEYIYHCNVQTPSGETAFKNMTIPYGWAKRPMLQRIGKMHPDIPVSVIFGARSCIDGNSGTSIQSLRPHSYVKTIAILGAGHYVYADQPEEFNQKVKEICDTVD
HCV core dimer – blocks dimerization of HCV core protein; TR-FRET GST/Flag-core106 dimerization, 1536-well; inhibition, % at 5 µM; 0.33% of 300,000 active; AID 1899;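 active means inhibition above the mean of all tested compounds plus 3 SD, set per screening campaign, cut at about 45% in these data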
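assay system = GST-tagged and Flag-tagged HCV core protein residues 1-106 | controls = unlabelled core106 and no-GST-core106 wells | incubation = compound-protein-antibody incubation 4 h at 22.5 °C | probe or stimulus = Eu donor and XL665 acceptor anti-tag antibodies | read-out = % inhibition based on acceptor/donor emission ratio | signal = TR-FRET 671 and 617 nm emission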
NadD inh – blocks S. aureus nicotinate mononucleotide adenylyltransferase; 0.78% of 360,000 active; inhibition, % at 20 µM; purified NadD enzyme, colorimetric absorbance read-out; in the data active means inhibition above about 26%
* hit, by the source's call; ! = repeats disagree.

What do the screens show for `Nc1ccc(C(=O)C(=O)c2ccc(N)cc2)cc1`?
rCAG RNA binder: -4; ABHD5 PLIN5 PPI: 3; HCV core dimer: -1; NadD inh: -3

How did CCCNC(=O)N1[C@@H](CO)[C@H](c2ccc(C3=CCCC3)cc2)[C@@H]1CN(CC)S(=O)(=O)c1ccccc1[N+](=O)[O-] do in these assays?
rCAG RNA binder: 10

Results for COC(=O)[C@]12C[C@H](CC(=O)NCC3CCCCC3)C(=O)N(CCc3ccc(OC)c(OC)c3)C1=C[C@H](COCc1ccccc1)O[C@@H]2C ?
rCAG RNA binder: 4

How did O=c1[nH]c2cccc(Cl)c2c2ccccc12 do in these assays?
rCAG RNA binder: 7; ABHD5 PLIN5 PPI: -3; NadD inh: 3

What do the screens show for `O=C(CCCN1C(=O)/C(=C/c2cccs2)SC1=S)NNC(=O)c1ccccc1O`?
rCAG RNA binder: 4; ABHD5 PLIN5 PPI: 0; HCV core dimer: -2; NadD inh: 28*

What do the screens show for `CC(=O)Nc1ccc(C=CC=Cc2cccc([N+](=O)[O-])c2)cc1`?
rCAG RNA binder: 4; ABHD5 PLIN5 PPI: 22*; NadD inh: -6

Results for O=C(NC(c1ccc(Cl)cc1)c1cc(Cl)c2cccnc2c1O)c1cccnc1 (centres undefined) ?
rCAG RNA binder: 0; ABHD5 PLIN5 PPI: 4; HCV core dimer: 2; NadD inh: 47*

Results for COc1ccc(C2(CNC(=O)/C=C\c3ccco3)CCCC2)cc1OC ?
rCAG RNA binder: 1; ABHD5 PLIN5 PPI: 22*; HCV core dimer: 10; NadD inh: 11

What do the screens show for `O=C(O)c1ccccc1C(=O)c1ccc(-c2ccccc2)cc1`?
rCAG RNA binder: 15; ABHD5 PLIN5 PPI: 0; HCV core dimer: -1; NadD inh: 0

Results for Cc1ccc(-n2c(SCC(=O)Nc3ccc4c(c3)OCCO4)nnc2-c2cccnc2)cc1 ?
rCAG RNA binder: 0

Results for COc1ccc(/C=C2\CN(Cc3ccccc3)C/C(=C\c3ccc(OC)cc3OC)C2=O)c(OC)c1 ?
rCAG RNA binder: 6; ABHD5 PLIN5 PPI: 15; HCV core dimer: 49*; NadD inh: 29*

How did CC(C)C[C@@H]1COc2cc(F)ccc2S(=O)(=O)N1 do in these assays?
rCAG RNA binder: 2

How did O=C(c1ccc(F)cc1)N1CCN(Cc2ccccc2)CC1 do in these assays?
rCAG RNA binder: -5; ABHD5 PLIN5 PPI: 0; HCV core dimer: -9; NadD inh: 0

How did S=C1NC2=C(CCCC2=C2SCCS2)C(c2ccccc2)N1 (centres undefined) do in these assays?
rCAG RNA binder: 12; ABHD5 PLIN5 PPI: -11; HCV core dimer: 46*; NadD inh: 14

Results for Cc1ccc(Cn2c(SCC(=O)Nc3cc(C)on3)nc3ccccc3c2=O)cc1 ?
rCAG RNA binder: -1; ABHD5 PLIN5 PPI: -6; HCV core dimer: 62*; NadD inh: -1

How did Cc1[nH]c(=O)nc(SCc2cccc(Cl)c2)c1C#N do in these assays?
rCAG RNA binder: 26; ABHD5 PLIN5 PPI: -1; HCV core dimer: -4; NadD inh: -2

How did O=C(O)CCN1C(=O)/C(=C\c2ccc(OCc3ccccc3)c(OCc3ccccc3)c2)SC1=S do in these assays?
rCAG RNA binder: 12; ABHD5 PLIN5 PPI: -5; HCV core dimer: 6; NadD inh: 31*

Results for Cc1ccc(-c2csc(C(O)c3ccccc3)n2)cc1C (centres undefined) ?
rCAG RNA binder: 3; ABHD5 PLIN5 PPI: -5; NadD inh: 0

What do the screens show for `O=C(NCc1ccccc1)c1cc(C2COCCN2C(=O)c2ccccc2)on1` (centres undefined)?
rCAG RNA binder: -1; ABHD5 PLIN5 PPI: -8; NadD inh: 2

How did Cc1cc(/C=C2\SC(=Nc3ccc(F)cc3)NC2=O)c(C)n1-c1ccc(S(N)(=O)=O)cc1 do in these assays?
rCAG RNA binder: 22; ABHD5 PLIN5 PPI: 18; HCV core dimer: 38; NadD inh: 65*

What do the screens show for `COCCSc1ncccc1-c1nc2ccccc2[nH]1`?
rCAG RNA binder: 5

How did O=C(/C=C/c1cccc([N+](=O)[O-])c1)c1ccc2c(c1)OCCO2 do in these assays?
rCAG RNA binder: 3; ABHD5 PLIN5 PPI: 23*; HCV core dimer: 11; NadD inh: -7

Results for O=S(=O)(O)c1ccc(O)c2cc(Nc3ccccc3)ccc12 ?
rCAG RNA binder: 97*; ABHD5 PLIN5 PPI: -9; NadD inh: 68*

How did Oc1c(Cl)cc(Cl)cc1/C=N/c1nc(-c2ccc(Cl)cc2)cs1 do in these assays?
ABHD5 PLIN5 PPI: -7; HCV core dimer: -14; NadD inh: 25*

What do the screens show for `O=C(COC(=O)c1ccco1)NCc1ccc2c(c1)OCO2`?
rCAG RNA binder: -2; ABHD5 PLIN5 PPI: 3; HCV core dimer: 0; NadD inh: -3

Results for CN1c2ccccc2C(O)=C(C(=S)Nc2ccc(Cl)cc2)S1(=O)=O ?
rCAG RNA binder: 68*; ABHD5 PLIN5 PPI: -14; HCV core dimer: 15; NadD inh: 3

How did CNC(=S)N/N=C/c1c(C)nn(-c2ccccc2)c1Cl do in these assays?
rCAG RNA binder: 4; ABHD5 PLIN5 PPI: 2; HCV core dimer: 6; NadD inh: 4

What do the screens show for `O=C1/C(=C/c2ccccc2)SC(=S)N1CC(=O)N1CCCCC1c1cccnc1` (centres undefined)?
rCAG RNA binder: 4; ABHD5 PLIN5 PPI: 9; HCV core dimer: 26; NadD inh: 45*

How did COc1ccc(OCCC(=O)OCC(=O)NCc2ccco2)cc1 do in these assays?
rCAG RNA binder: 2; ABHD5 PLIN5 PPI: 4; HCV core dimer: 85*; NadD inh: 7

How did CC(Oc1ccc2c(-c3ccccc3)cc(=O)oc2c1)C(=O)N[C@H](Cc1c[nH]c2ccccc12)C(=O)O (some centres undefined) do in these assays?
rCAG RNA binder: 31; ABHD5 PLIN5 PPI: -6; HCV core dimer: 5; NadD inh: 8

What do the screens show for `CCOC(=O)C(Cc1ccc(NC(=O)/C(=C/c2ccccc2)NC(=O)c2ccccc2)cc1)N1C(=O)c2ccccc2C1=O` (centres undefined)?
rCAG RNA binder: 15; ABHD5 PLIN5 PPI: 3; HCV core dimer: 58*; NadD inh: 19

What do the screens show for `COc1ccccc1C(=O)N=Nc1c(O)[nH]c2ccc([N+](=O)[O-])cc12`?
rCAG RNA binder: 10; ABHD5 PLIN5 PPI: -2; NadD inh: 32*

How did CCN1CCN(Cc2ccc(NC(=O)c3ccc(C)c(NC(=O)c4cncc(-c5cccs5)c4)c3)cc2C(F)(F)F)CC1 do in these assays?
ABHD5 PLIN5 PPI: 26*; NadD inh: 10

How did O=c1cc2oc3cc(O)c(O)cc3c(-c3ccccc3O)c-2cc1O do in these assays?
ABHD5 PLIN5 PPI: 13; NadD inh: 46*

Results for O=S(=O)(Nc1nc2ccccc2nc1NCCO)c1cccc(Cl)c1 ?
rCAG RNA binder: 29; ABHD5 PLIN5 PPI: 3; HCV core dimer: -8; NadD inh: 3

How did CCCN(CC1CC1)C(=O)c1oc(=O)c2ccccc2c1-c1ccc(C)cc1 do in these assays?
rCAG RNA binder: 1

Results for COC(=O)C[C@@H]1CC[C@@H]2[C@H](COc3ccc(NC(=O)c4cccc(OC)c4)cc3C(=O)N2C)O1 ?
rCAG RNA binder: 2

What do the screens show for `Cc1ccccc1N1C(=O)C2C3C=CC(C2C1=O)N(C)C3=O` (centres undefined)?
rCAG RNA binder: 1; ABHD5 PLIN5 PPI: 3; HCV core dimer: -4; NadD inh: -7

How did O=C(Nc1ccc2nc(-c3ccco3)c(-c3ccco3)nc2c1)NC1CC1 do in these assays?
ABHD5 PLIN5 PPI: 26*; NadD inh: 28*
